Activity calls are given as the source filed them. The calls are words filed in the database; no cut-off is given here.
How the values were obtained:
[1] = Displacement of [3H]-flumazenil from central-type benzodiazepine receptor in bovine cortical membrane after 90 mins by liquid-phase scintillation beta-counting method; format: cell membranes, Bos taurus
In short: (§1)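 Competition binding against radiolabelled antagonist [3H]flumazenil in cortical membranes (bovine; human where listed); Ki reported as mean ± SEM of three independent determinations.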

[2] = organism: Bos taurus; experiment: Selectivity ratio, ratio of Ki for central-type benzodiazepine receptor in bovine cortical membrane to Ki for central-type benzodiazepine receptor in bovine cortical membrane in presence of 50 uM of GABA; format: cell membranes
[3] = organism: Rattus norvegicus; experiment: Antagonist activity at central-type benzodiazepine receptor in Sprague-Dawley rat cerebrocortical synaptoneurosomes assessed as decrease in 36Cl- flow after 10 secs by liquid-phase scintillation beta-counting method
[4] = Displacement of [3H]-flumazenil from central-type benzodiazepine receptor in human cortical membrane after 90 mins by liquid-phase scintillation beta-counting method; format: cell membranes; in short: as §1
[5] = organism: Homo sapiens; experiment: Selectivity ratio, ratio of Ki for central-type benzodiazepine receptor in human cortical membrane to Ki for central-type benzodiazepine receptor in human cortical membrane in presence of 50 uM of GABA; format: cell membranes
[6] = organism: Rattus norvegicus; experiment: Partial agonist activity at central-type benzodiazepine receptor in Sprague-Dawley rat cerebrocortical synaptoneurosomes assessed as increase in 36Cl- influx after 10 secs by liquid-phase scintillation beta-counting method
[7] = organism: Rattus norvegicus; experiment: Partial inverse agonist activity at central-type benzodiazepine receptor in Sprague-Dawley rat cerebrocortical synaptoneurosomes assessed as decrease in 36Cl- flow after 10 secs by liquid-phase scintillation beta-counting method
[8] = organism: Rattus norvegicus; experiment: Inverse agonist activity at central-type benzodiazepine receptor in Sprague-Dawley rat cerebrocortical synaptoneurosomes assessed as decrease in 36Cl- flow after 10 secs by liquid-phase scintillation beta-counting method
[9] = system: Mus musculus; experiment: Neurotoxicity in mouse assessed as effect on neurological and muscular abilities at 10 mg/kg, po after 30 mins by Hole-Board test; format: toxicity, organism-based; details: in vivo, 0.5 h
In short: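 Hole-board test 30 min after oral dosing at 10 mg kg-1 counted movements (motor activity) and head inspections (exploratory activity). Values are mean ± SEM of at least 10 mice, compared with vehicle controls.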

[10] = organism: Mus musculus; experiment: Myorelaxant effect in mouse assessed as effect on motor coordination after 30 mins by rotarad test; format: organism-based; details: in vivo, 0.5 h
In short: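 Rota-rod test of motor coordination in mice, with compounds given per os 30 min before testing. Values are mean ± SEM of at least 10 mice.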

[11] = system: Mus musculus; experiment: Antiamnestic activity in mouse assessed as prevention of scopalamine-induced amnesia at 10 mg/kg, po administered 30 mins before test by passive avoidance test; format: functional, organism-based
In short: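 Passive avoidance in mice: compounds were given per os 30 min before the test, and scopolamine 1.5 mg kg-1 i.p. immediately after the punishment. Read-out was time recorded during the retention session. Values are mean ± SEM of at least 10 mice, compared with vehicle-treated animals.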

[12] = system: Mus musculus; experiment: Anxiolytic activity against mouse assessed as increase in time spent in light box at 10 mg/kg, po administered 30 mins before test by light-dark box test; format: functional, organism-based
In short: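 Light-dark box in mice measured time in the light compartment. Compounds were given per os 30 min before testing, and diazepam 1 mg kg-1 subcutaneously as reference. Values are mean ± SEM of at least 10 mice, compared with vehicle-treated animals.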

[13] = Binding affinity to rat cortical membrane central-type benzodiazepine receptor measured after 90 mins by liquid-phase scintillation beta-counting method
[14] = organism: Rattus norvegicus; experiment: Selectivity ratio, ratio of Ki for central-type benzodiazepine receptor in rat cortical membrane to Ki for central-type benzodiazepine receptor in rat cortical membrane in presence of 50 uM of GABA; format: cell membranes
In short: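 GABA ratio is Ki without GABA divided by Ki with 50 µM GABA, from [3H]flumazenil competition binding in cortical membranes. Per the table footnote, ratio values were obtained in rat cortical membranes.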

[15] = system: Brain; experiment: Neuroprotective activity against oxygen-glucose deprivation and reoxygenation-induced injury in Sprague-Dawley rat brain cortical slices assessed as maximum recovery in LDH release at 5 uM treated during 90 mins of reperfusion phase measured after 90 mins by spetrophotometric method; format: functional
In short: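 Rat brain cortical slices in ACSF underwent 30 min oxygen/glucose deprivation, then 90 min reoxygenated ACSF (reperfusion). Controls were kept 120 min in ACSF. Compounds (0.1–100 µM) were added only during reperfusion, and LDH release was measured. Data are means ± SEM of at least 4 experiments, analysed by ANOVA with Dunnett post test. The effective concentration is that giving the largest reduction, and recovery is the % reversion at that concentration.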

Row | SMILES | Ki [1] | Ratio Ki [2] | Antagonist activity [3] | also measured
1 | CCOC(=O)c1ncn2c1cc(-c1ccccc1)c1ccccc12 | 42 nM | 0.9 | Active | 
2 | CCCN(CCC)C(=O)c1cc2c(C(=O)OCC)ncn2c2ccccc12 | 0.91 nM | 1 | Active | 
3 | Cc1c(-c2ccccc2)c2ccccc2n2cnc(C(=O)OC(C)(C)C)c12 | 10 nM | 1 | Active | 
4 | CCOC(=O)c1ncn2c1c1c(c3ccccc32)CCC1 | 18 nM | 1.3 |  | 
5 | CCOC(=O)c1ncn2c1CN(C(C)=O)c1cc(F)ccc1-2 | 2.2 nM | 0.75 |  | Ki [4]: 2.7 nM; Ratio Ki [5]: 0.95; Activity [6]: Active; Activity [7]: Active
6 | CCOC(=O)c1ncn2c1c(C)c(C(=O)OC(C)(C)C)c1ccccc12 | 1 nM | 1.4 |  | Activity [6]: Active
7 | CN(C)C(=O)c1cc2c(C(=O)OC(C)(C)C)ncn2c2ccccc12 | 11 nM | 1.6 |  | Activity [6]: Active
8 | C#CCN(C)C(=O)c1c(C)c2c(C(=O)OCC)ncn2c2ccccc12 | 1.2 nM | 1 | Active | 
9 | CC(=O)N1Cc2c(C(=O)OC(C)(C)C)ncn2-c2ccc(F)cc21 | 1 nM | 1 | Active | Ki [4]: 2 nM; Ratio Ki [5]: 1; Activity [6]: Active
10 | CCOC(=O)c1ncn2c1c(C)c(C(=O)O)c1ccccc12 | 105 nM | 1.2 |  | Activity [6]: Active
11 | CCOC(=O)c1ncn2c1CN(C(C)=O)c1ccccc1-2 | 25 nM | 0.9 | Active | Ki [4]: 33 nM
12 | CCCCN(C)C(=O)c1cc2c(C(=O)OCC)ncn2c2ccccc12 | 1.9 nM | 0.76 |  | Activity [8]: Active; Activity [9]: Non-toxic; Activity [10]: Non-toxic; Activity [11]: Active; Activity [12]: Active
13 | CC(=O)N1Cc2c(C(=O)OC(C)(C)C)ncn2-c2ccccc21 | 7.3 nM | 0.98 | Active | Ki [4]: 7.7 nM; Ratio Ki [5]: 1.04
14 | CCOC(=O)c1ncn2c1c(C)c(C(=O)N(C)Cc1ccccc1)c1ccccc12 | 6.5 nM | 1.1 | Active | 
15 | CN(Cc1ccccc1)C(=O)c1ncn2c1cc(-c1ccccc1)c1ccccc12 | 449 nM | 0.92 | Active | 
16 | C#Cc1ccc2c(c1)c(C(=O)N(C)Cc1ccccc1)cc1c(C(=O)OCC)ncn12 |  |  | Active | Ki [13]: 161 nM; Ratio Ki [14]: 0.95
17 | CCOC(=O)c1ncn2c1c(CO)c(-c1ccccc1)c1ccccc12 | 1.8 nM | 1.18 |  | Ki [4]: 2 nM; Activity [6]: Active; Activity [15]: 39.5%
18 | CCCc1c(C(=O)N(CCC)CCC)c2ccccc2n2cnc(C(=O)OCC)c12 | 34 nM | 1.1 | Active | 

Row | SMILES | Ki [1] | Ratio Ki [2] | Antagonist activity [3] | also measured
19 | CC(C)(C)OC(=O)c1ncn2c1cc(-c1ccccc1)c1ccccc12 | 55 nM | 0.8 |  | Activity [8]: Active
20 | CCCN(CCC)C(=O)c1cc2c(C(=O)OC(C)(C)C)ncn2c2ccccc12 | 1.2 nM | 1.1 | Active | 
21 | CCOC(=O)c1ncn2c1cc(C(=O)N(C)Cc1ccccc1)c1cc(F)ccc12 | 5.7 nM | 0.8 |  | Activity [8]: Active
22 | CN1C(=O)CN=C(c2ccccc2F)c2cc([N+](=O)[O-])ccc21 [FLUNITRAZEPAM] | 5.2 nM | 1.68 |  | Ki [4]: 6.4 nM; Ratio Ki [5]: 1.61; Activity [7]: Active
23 | CCOC(=O)Cc1c(-c2ccccc2)c2ccccc2n2cnc(C(=O)OCC)c12 | 3.8 nM | 0.72 |  | Activity [8]: Active
24 | CCOC(=O)c1ncn2c1cc(C(=O)N1CCN(C)CC1)c1ccccc12 | 55 nM | 1 | Active | 
25 | CCOC(=O)c1ncn2c1c(C(=O)OCC)c(-c1ccccc1)c1ccccc12 | 2190 nM | 0.66 |  | Activity [8]: Active
26 | CCOC(=O)c1ncn2c1cc(C(=O)N(C)Cc1ccccc1)c1ccccc12 | 20 nM | 0.52 |  | Activity [8]: Active
27 | CCCc1c(C(=O)N(CC)CC)c2ccccc2n2cnc(C(=O)OC(C)(C)C)c12 | 2870 nM | 1.1 |  | 
28 | CN(Cc1ccccc1)C(=O)c1cc2c(C(=O)OC(C)(C)C)ncn2c2ccccc12 | 14 nM | 0.98 | Active | 
29 | CCOC(=O)c1cc2c(cn1)[nH]c1ccccc12 |  |  |  | Activity [7]: Active
30 | CN(C)C(=O)c1ncn2c1cc(-c1ccccc1)c1ccccc12 | 3520 nM | 1.44 |  | Activity [6]: Active
31 | CCOC(=O)c1ncn2c1cc(C(=O)N(C)Cc1ccccc1)c1cc(C#C[Si](C)(C)C)ccc12 |  |  | Active | Ki [13]: 510 nM; Ratio Ki [14]: 0.99
32 | CCOC(=O)c1ncn2c1cc(C(=O)N(C)Cc1ccccc1)c1cc(Br)ccc12 |  |  | Active | Ki [13]: 24 nM; Ratio Ki [14]: 0.9
33 | CCCc1c(C(=O)N(CC)CC)c2ccccc2n2cnc(C(=O)OCC)c12 | 169 nM | 0.9 |  | 
34 | CCOC(=O)c1ncn2c1CN(C)C(=O)c1cc(F)ccc1-2 [FLUMAZENIL] | 1.9 nM | 1.03 |  | Ki [4]: 2 nM; Ratio Ki [5]: 1.02; Activity [7]: Active
35 | CCCc1c(C(=O)N(CCC)CCC)c2ccccc2n2cnc(C(=O)OC(C)(C)C)c12 | 1440 nM | 1 | Active | 
